Article PMC5435512 (Pain, 2017)

Experiments:
[1] = test system: cisplatin-induced mechanical allodynia; assay: Von Frey test, cisplatin-induced mechanical allodynia in mice; type: in vivo
[2] = test system: HDAC6 compared with Class I HDACs; settings: 42; cited from earlier work
rat DRG neurons = assay: Mitochondrial movement in cultured DRG neurons; type: cell-based; settings: rat DRG neuron cultures, 3 hours
How it was run: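 Commercial DRG neurons were cultured 5–7 days, then given BacMam 2.0 GFP mitochondrial label 24 h before treatment. […] Live imaging was done at 37°C in CO2-independent Hibernate E medium that still contained the drugs, and mitochondrial movement was scored.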

DRG neurons = assay: Mitochondrial bioenergetics in DRG neurons isolated from treated mice; type: in vivo
How it was run: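 Cells were cultured overnight in an XF24 plate in Ham's F10 + N2, switched to XF medium 1 h before the run. Injections: oligomycin 2 μM, FCCP 4 μM, rotenone/antimycin A 2 μM each. Cycles: 2-min mix/3-min wait/2-min measure ×3. OCR was normalised to protein; basal, ATP-linked, leak and maximal respiration were derived.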

[3] = test system: tibial nerve mitochondrial respiration; assay: Mitochondrial bioenergetics; type: in vivo, mice
How it was run: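 Tibial nerves were run in an islet-capture XF24 plate in XF medium with 5.5 mM glucose, 0.5 mM pyruvate and 1 mM glutamine. Oligomycin (12 μM), FCCP (20 μM) and rotenone/antimycin A (20 μM each) were injected in sequence, with 4 cycles (3-min mix/3-min wait/4-min measure) at baseline and after each injection. Basal, ATP-linked, proton leak, maximal and non-mitochondrial OCR were derived.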

IENF density = assay: Intra-epidermal nerve fiber; type: in vivo, mice
How it was run: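 Plantar hind-paw biopsies were cut as 25 μm frozen sections and stained for PGP9.5 and collagen IV, then imaged by confocal. IENFs crossing the dermal–epidermal junction were counted per mm of epidermis. Five random images per mouse, 4 mice/group, blinded analysis.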

GFAP expression = assay: GFAP immunofluorescence in spinal cord dorsal horn; type: in vivo; settings: cisplatin-treated mice, 3 doses of 10 mg/kg
HDAC1-9 = assay: HDAC enzyme assays, other isoforms; type: biochemical
How it was run: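 Test compound was diluted in 50 mM HEPES pH 7.4, 100 mM KCl, 0.001% Tween-20, 0.05% BSA and 20 μM TCEP, then preincubated 24 h with recombinant HDAC enzyme. Substrate at Km, with trypsin, was then added: acetyl-lysine tripeptide for HDAC1/2/3/6, trifluoroacetyl-lysine tripeptide for HDAC4/5/7/8/9. […] release was read over 30 min and the linear rate taken. IC50 came from a 4-parameter fit.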

Cox IV, SDHA and VDAC = assay: Western blot of mitochondrial proteins in tibial nerves; type: in vivo, mice; settings: 2 rounds of cisplatin and 11 injections
[4] = test system: α-tubulin acetylation in SK-N-BE2 cells; assay: Western blot of acetylated α-tubulin in SK-N-BE2 cells; type: cell-based; settings: 5 hours
How it was run: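 SK-N-BE2 cells grown to 70% confluence, then exposed 5 h to test compound in DMSO (0.1% DMSO final in all wells). Cells PBS-washed, lysed in cold RIPA buffer with protease inhibitors and PMSF, sonicated, and centrifuged. Supernatants immunoblotted for acetylated α-tubulin (mouse monoclonal) and, as a non-HDAC6 substrate, histone H2BK5ac (rabbit polyclonal).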

α-tubulin acetylation = assay: Western blot of acetylated α-tubulin in tibial nerves; type: in vivo; settings: mice, saline or cisplatin followed by 11 doses
How it was run: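 Tibial nerves were first run in an XF24 OCR assay (XF medium with 5.5 mM glucose, 0.5 mM pyruvate, 1 mM glutamine). The same nerves were then western-blotted for acetylated α-tubulin with a rabbit monoclonal.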

[5] = test system: cisplatin-induced numbness; assay: Adhesive removal test; type: in vivo; settings: mice, treatment starting after 2 rounds of cisplatin, tested in week 5
How it was run: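 Test compound in 20% 2-hydroxypropyl-β-cyclodextrin + 0.5% hydroxypropyl methylcellulose in water, given i.p. at 3 or 10 mg/kg. A round adhesive patch was placed on the plantar hind paws. Time to a behavioural response (shaking, attempted removal) was recorded within a 15-minute test.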

[6] = test system: cisplatin-induced spontaneous pain; settings: cisplatin-treated mice, 2 weeks of daily treatment
[7] = In vivo pharmacokinetics in mice; settings: 5 mg/kg i.p.
How it was run: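 Mice were fasted overnight and given a single 5 mg/kg i.p. dose in 10% dimethylacetamide + 10% Solutol HS 15 in saline. Retro-orbital blood was taken at 5, 15, 30 min and 1, 2, 4, 8, 24 h. Plasma was spun at 2,000 × g, 5 min, 4°C. Levels were measured by LC-MS/MS against a standard curve in mouse plasma, then PK parameters calculated; n=3/group.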

[8] = test system: histone acetylation in SK-N-BE2 cells; assay: Western blot of histone acetylation; type: cell-based; settings: 5 hours, 3 nM to 10 μM
How it was run: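 SK-N-BE2 cells at 70% confluence were treated 5 h with test compound at 3 nM–10 μM final, with DMSO 0.1% total. Cells were washed in cold PBS and lysed in RIPA with protease inhibitors/PMSF, 10 min on ice. Lysates were sonicated and centrifuged. Supernatants were immunoblotted for histone H2BK5ac (rabbit polyclonal) and acetylated α-tubulin (mouse monoclonal).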

[9] = test system: paclitaxel-induced mechanical allodynia; assay: Von Frey test, paclitaxel-induced mechanical allodynia in rats; type: in vivo; settings: 3 mg/kg oral twice daily for 7 days, last day tested

Molecule: O=C(CCCCCCNC(=O)c1cnc(N(c2ccccc2)c2ccccc2)nc1)NO [ACY-1215, Ricolinostat, reference compound]
- persistence of the beneficial effect after completion of treatment ([1]; 30 mg/kg oral daily for two weeks, last time point tested): still present one week after completion of treatment
- selectivity against HDAC6 compared with Class I HDACs [2]: over 10 fold

Molecule: N.N.[Cl][Pt][Cl] [cisplatin, Cisplatin, reference compound]
- percentage of moving mitochondria (rat DRG neurons; cisplatin 80 μM, vs vehicle): decreased the percentage of moving mitochondria
- mitochondrial bioenergetics in DRG neurons (DRG neurons; mice, 2 rounds of cisplatin): overall decrease in mitochondrial bioenergetics
- mitochondrial respiration in tibial nerves ([3]; mice, 2 cycles of cisplatin 2.3 mg/kg i.p. x 5 days): significantly decreased mitochondrial respiration
- IENF density in plantar surface of the paw (IENF density; mice, 2 cycles of cisplatin): reduced the IENF density

Molecule: ACY-1083
- mechanical sensitivity in the absence of cisplatin treatment ([1]; 10 mg/kg): did not alter mechanical sensitivity
- time after the first dose at which the effect was first detected ([1]; 10 mg/kg i.p.): 24 h
- effect of a second round of 7 daily injections on mechanical allodynia ([1]; 10 mg/kg, 7 days, 7 days rest): transiently reversed cisplatin-induced mechanical allodynia again
- prevention of development of mechanical allodynia ([1]; administered i.p. 1 hour prior to each dose of cisplatin): capable of preventing the development of mechanical allodynia
- GFAP expression in dorsal horn of spinal cord (GFAP expression): normalized GFAP expression to levels comparable to saline-treated animals
- percentage of moving mitochondria, co-administration with cisplatin (rat DRG neurons; 100 nM with cisplatin 80 μM): prevented this cisplatin-induced decrease in mitochondrial transport
- mitochondrial bioenergetics in DRG neurons of cisplatin-treated mice (DRG neurons; 2 rounds of cisplatin and 11 injections): did not detect a similar recovery
- mitochondrial bioenergetics in DRG neurons, treatment alone (DRG neurons; mice without cisplatin, either time point): did not have any effect on mitochondrial bioenergetics in DRG neurons
- mitochondrial bioenergetics in DRG neurons of cisplatin-treated mice (DRG neurons; two weeks of treatment, 2 weeks after the last dose): significant recovery of mitochondrial bioenergetics
- inhibitory activity against other enzymes (HDAC1-9): negligible inhibitory activity against other enzymes
- selectivity for HDAC6 over all other HDAC isoforms tested (HDAC1-9; HDAC1-9): 260 fold
- Cox IV levels in tibial nerve of cisplatin-treated mice (Cox IV, SDHA and VDAC): normalized Cox IV levels
- selectivity towards HDAC6 in cells (α-tubulin vs histone acetylation) [4]: over 300 fold
- concentration at which the increase in α-tubulin acetylation starts ([4]; 3 nM to 10 μM): 30 nM
- α-tubulin acetylation in tibial nerves (α-tubulin acetylation): increased α-tubulin acetylation
- cisplatin-induced numbness: time to respond to adhesive patch [5]: normalized the response time
- mitochondrial respiration in tibial nerve of cisplatin-treated mice ([3]; 2 cycles of cisplatin followed by 11 doses): normalized all aspects of the cisplatin-induced decrease in mitochondrial respiration
- mitochondrial bioenergetics in tibial nerve, treatment alone ([3]; mice without cisplatin, 11 doses): did not have any effect on mitochondrial bioenergetics
- IENF density in cisplatin-treated mice, prolonged regimen (IENF density; 2 cycles of cisplatin and 11 doses): completely reversed the cisplatin-induced loss of IENFs
- IENF density in cisplatin-treated mice, short-term treatment (IENF density; short-term treatment): had no effect on IENF density
- spontaneous pain: preference for retigabine-paired light chamber [6]: did not develop a preference for the retigabine-paired light chamber
- biologically active plasma exposure after dosing [7]: 8 hours
- half-life (T1/2) [7]: 3.5 h
- maximum plasma concentration (Cmax) [7]: 936 ng/mL
- concentration at which an effect on histone acetylation is evident [8]: 10 µM
- persistence of the protective effect after the last dose [9]: ≥ 3 days
